ChEMBL document CHEMBL1122250, “Synthesis and bacterial metabolism of cis- and trans-2-alkyl analogues of sodium cyclamate” (1983)

Assays:
Rattus norvegicus [1] = species on record: Rattus norvegicus; assay: Evaluated for the amine formed (during conversion of N-cycloalkylsulfamates to cycloalkylamines) in 10 mL incubation in Control rats; assay type: functional
In short: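 Fresh feces (~5 g) from control rats were suspended in prereduced anaerobic minimal medium (pH 7 ± 0.2), spun at low then high speed, and the pellet resuspended. 1.0 mL suspension plus 9 mL medium and 100 mg sulfamate ran 22–24 h at 44–45 °C with CO2 bubbling. Amine was extracted at pH 10 into CH2Cl2, derivatized with phenyl isocyanate, and read by HPLC-UV 240 nm against an external standard. Reported as total µg per 10 mL.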

Rattus norvegicus [2] = species on record: Rattus norvegicus; assay: Evaluated for the amine formed (during conversion of N-cycloalkylsulfamates to cycloalkylamines) in 10 mL incubation in cyclamate-fed rats; assay type: functional
In short: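 Rats drank 1% sodium cyclamate for at least 6 weeks; only cyclamate converters were used. Fresh feces (~5 g) were suspended in prereduced anaerobic minimal medium (pH 7 ± 0.2), and the washed bacterial pellet was resuspended. 1.0 mL suspension plus 9 mL medium and 100 mg sulfamate ran 22–24 h at 44–45 °C with CO2 bubbling. Amine was converted to phenylurea with phenyl isocyanate and quantified by HPLC-UV 240 nm against an external standard. Reported as µg per 10 mL.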

| SMILES | Amine formed (Rattus norvegicus [1]) | Amine formed (Rattus norvegicus [2]) |
| --- | --- | --- |
| CC(C)C1CCCCC1NS(=O)(=O)[O-].[Na+] (trans isomer) | 0 µg | 0 µg |
| CC1CCCCC1NS(=O)(=O)[O-].[Na+] (cis isomer) | 402 µg | 457 µg |
| O=S(=O)([O-])NC1CCCCC1.[Na+] [SODIUM CYCLAMATE] | 0 µg | 39 µg |
| CC(C)C1CCCCC1NS(=O)(=O)[O-].[Na+] (stereo in doubt) | 27.9 µg | 37.5 µg |
| CC1CCCCC1NS(=O)(=O)[O-].[Na+] (stereo in doubt) | 0 µg | 42 µg |
| CCC1CCCCC1NS(=O)(=O)[O-].[Na+] (trans isomer) | 0 µg | 57 µg |
| CCC1CCCCC1NS(=O)(=O)[O-].[Na+] (stereo in doubt) | – | 35 µg |
